This note sets out measurements from ChEMBL document CHEMBL4811308, “Design, synthesis and broad spectrum antibreast cancer activity of diarylindoles via induction of apoptosis in aggressive breast cancer cells” (Bioorg Med Chem, 2021).

The subject of one data set is MCF7. In words: Cytotoxicity against human MCF7 cells assessed as reduction in cell viability incubated for 24 hrs by MTT assay. It counts as functional, cell-based. Conditions: MCF7, 24 h. Summed up:
(§1)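 MTT viability: cells seeded at 1 × 10^4/well, grown 24 h, then exposed to a concentration range of compound for 24 h. MTT (5 mg/mL stock) added for 3 h, formazan dissolved in DMSO, absorbance read at 540 nm.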
For orientation: Tetrazolium assays rely on reduction of a dye to a coloured formazan, in cell work by metabolically active cells.

Data set [1] has as its system MDA-MB-231. In words: Cytotoxicity against human MDA-MB-231 cells assessed as reduction in cell viability incubated for 24 hrs by MTT assay. The class given is functional, cell-based. The settings on record: MDA-MB-231, 24 h. Summed up:
as §1

The subject of another data set is PC-3. In words: Cytotoxicity against human PC-3 cells assessed as reduction in cell viability incubated for 24 hrs by MTT assay. It counts as functional, cell-based. Conditions: PC-3, 24 h. Summed up:
as §1

For another data set, the system named is HEK293. Put plainly: Cytotoxicity against human HEK293 cells assessed as reduction in cell viability incubated for 24 hrs by MTT assay. It counts as cell-based. Conditions: HEK293, 24 h. Summed up: as §1
Data set [2] relates to MDA-MB-231. Put plainly: Induction of cell cycle arrest in human MDA-MB-231 cells assessed as accumulation at G2/M phase at 2 uM incubated for 24 hrs by PI staining based flow cytometry analysis (reference value: 4.35 to 19.56 %). It counts as functional. (In general: In flow cytometry, cells or beads pass a laser one at a time.)
The subject of data set [3] is MDA-MB-231. In words: Induction of cell cycle arrest in human MDA-MB-231 cells assessed as accumulation at G2/M phase at 4 uM incubated for 24 hrs by PI staining based flow cytometry analysis (reference value: 4.35 to 19.56 %). It counts as functional.
The test system of data set [4] is MDA-MB-231. In words: Induction of cell cycle arrest in human MDA-MB-231 cells assessed as accumulation at S phase at 6 uM incubated for 24 hrs by PI staining based flow cytometry analysis (reference value: 40.37 to 57.89 %). The class given is functional.
Data set [5] has as its system MDA-MB-231. Put plainly: Induction of cell cycle arrest in human MDA-MB-231 cells assessed as accumulation at G2/M phase at 6 uM incubated for 24 hrs by PI staining based flow cytometry analysis (reference value: 4.35 to 19.56 %). The class given is functional.
Data set [6] relates to MDA-MB-231. Put plainly: Induction of apoptosis in human MDA-MB-231 cells assessed as viable cells at 2 uM incubated for 24 hrs by annexin-V-FITC and PI staining based flow cytometry analysis (reference value: 95.27 to 97.16 %). The class given is functional. Conditions: read-out: Activity.
The test system of data set [7] is MDA-MB-231. Put plainly: Induction of apoptosis in human MDA-MB-231 cells assessed as late apoptotic cells at 2 uM incubated for 24 hrs by annexin-V-FITC and PI staining based flow cytometry analysis (reference value: 0.28 to 0.84 %). It counts as functional.
For data set [8], the system named is MDA-MB-231. Put plainly: Induction of apoptosis in human MDA-MB-231 cells assessed as necrotic cells at 2 uM incubated for 24 hrs by annexin-V-FITC and PI staining based flow cytometry analysis (reference value: 0.01 to 0.8 %). The class given is functional.
In data set [9] the test system is MDA-MB-231. In words: Induction of apoptosis in human MDA-MB-231 cells assessed as viable cells at 4 uM incubated for 24 hrs by annexin-V-FITC and PI staining based flow cytometry analysis (reference value: 95.27 to 97.16 %). The settings on record: read-out: Activity. It counts as functional.
In data set [10] the test system is MDA-MB-231. In words: Induction of apoptosis in human MDA-MB-231 cells assessed as late apoptotic cells at 4 uM incubated for 24 hrs by annexin-V-FITC and PI staining based flow cytometry analysis (reference value: 0.28 to 0.84 %). The class given is functional.
In data set [11] the test system is MDA-MB-231. Put plainly: Induction of apoptosis in human MDA-MB-231 cells assessed as viable cells at 6 uM incubated for 24 hrs by annexin-V-FITC and PI staining based flow cytometry analysis (reference value: 95.27 to 97.16 %). The settings on record: read-out: Activity. It counts as functional.
Data set [12] has as its system MDA-MB-231. In words: Induction of apoptosis in human MDA-MB-231 cells assessed as necrotic cells at 6 uM incubated for 24 hrs by annexin-V-FITC and PI staining based flow cytometry analysis (reference value: 0.01 to 0.8 %). It counts as functional.
In data set [13] the test system is MDA-MB-231. In words: Induction of apoptosis in human MDA-MB-231 cells incubated for 24 hrs by annexin-V-FITC and PI staining based flow cytometry analysis. Conditions: dose 2-6 µM. It counts as functional, cell-based.
Data set [14] concerns MDA-MB-231. In words: Induction of mitochondrial membrane depolarization in human MDA-MB-231 cells at 2 to 6 uM incubated for 24 hrs by JC-1 staining based flow cytometry analysis. The class given is functional, cell-based. Conditions: dose 2-6 µM. Summed up:
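Mitochondrial potential measured in MDA-MB-231 cells (1 × 10^6) seeded in six-well plates for 24 h and treated 24 h. Trypsinized cells PBS-washed and stained with 5 µg/ml JC-1 for 30 min in dark at room temperature. Resuspended in PBS and read by flow cytometry as red aggregate versus monomer fluorescence.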

The test system of data set [15] is MDA-MB-231. Put plainly: Induction of autophagy in human MDA-MB-231 cells at 2 to 4 uM incubated for 24 hrs by MDC staining based fluorescence microscopic analysis. It counts as functional, cell-based. The settings on record: dose 2-4 µM. The method, boiled down: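 Autophagic vacuoles detected in MDA-MB-231 cells (1 × 10^6) seeded on cover slips for 24 h, then treated 24 h. Cells PBS-washed, stained with 0.05 mM monodansylcadaverine for 30 min in dark at room temperature, washed, and examined by fluorescence microscopy.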

The next data set relates to 4T1. In words: Antitumor activity against mouse 4T1 cells […] in BALB/c mouse assessed as reduction in tumor growth at 10 to 20 mg/kg, po administered for 21 days and measured on day 21 relative to control. Conditions: dose 10-20 mg/kg, time 21.0 day. It counts as functional, organism-based. The method, boiled down:
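Orthotopic syngeneic model: 4T1 cells (7 × 10^5) injected into the mammary fat pad of six-week-old female Balb/c mice; randomized once tumors were measurable (1 week). Compounds in ethanol diluted in PBS, 10 or 20 mg/kg oral gavage daily for 21 days; vehicle controls. Tumor size measured twice weekly; volume = (LW²) × 0.5.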

Data set [16] in a line: Toxicity in BALB/c mouse xenografted with mouse 4T1 cells assessed as survival rate at 10 to 20 mg/kg, po administered for 21 days and measured on day 21. The class given is organism-based. The settings on record: in vivo, 504 h, dose 10-20 mg/kg, time 21 day. Summed up: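 Orthotopic syngeneic model: 4T1 cells (7 × 10^5) injected into mammary fat pad of six-week-old female Balb/c mice. Once tumours were measurable at one week, mice were randomized into ten groups. Compound was dissolved in ethanol, diluted in PBS, and given by oral gavage at 10 or 20 mg/kg daily for 21 days; vehicle controls. Body weight and tumour size were measured twice weekly.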

pIC50: −log10 of the molar value. Activity calls are given as the source filed them. No cut-off for these calls is given here.

Broadly, the pIC50 is the IC50 on a negative log10 scale, so that one unit is a factor of ten. Turning to `COc1ccc2c(c1)c(Cc1ccc(OC(C)CN(C)C)cc1)c(-c1cc(OC)c(OC)c(OC)c1)n2Cc1ccc(OC(C)CN(C)C)cc1` (stereo not given), the pIC50 in the data set with MCF7 was 5.15; in the data set with MDA-MB-231 [1], 5.41; in the data set with PC-3 it was 5.17; with HEK293, 4.66. The Activity with MDA-MB-231 [2] turned out to be 12.85%; with MDA-MB-231 [3], 9.55%; with MDA-MB-231 [4] it was 42.27%; in the data set on MDA-MB-231 [5] it was 8.37%; in the data set on MDA-MB-231 [7], 3.43%; with MDA-MB-231 [8], 3.43%. The Activity with MDA-MB-231 [10] was 15.18%; in the data set on MDA-MB-231 [12], 7.58%; in the data set with MDA-MB-231 [13], “Dose-Dependent Effect”; in data set [16], “Non-Toxic”. Moreover, in the data set on MDA-MB-231 [6], the viability at 2 µM turned out to be 72.5%. Besides, in the data set on MDA-MB-231 [9], the viability at 4 µM amounted to 53.2%. For the same compound, the viability at 6 µM with MDA-MB-231 [11] amounted to 45.8%. The result with MDA-MB-231 [14], in the data set on MDA-MB-231 [15] and in the data set on 4T1 was Active.

As for `CCN(CC)CCOc1ccc(Cc2c(-c3cc(OC)c(OC)c(OC)c3)n(Cc3ccc(OCCN(CC)CC)cc3)c3ccc(OC)cc23)cc1`, the pIC50 in the data set with MCF7 was 5.20; in the data set with MDA-MB-231 [1], 5.63; with PC-3, 5.08; with HEK293, 4.60. In addition, the Activity is 10.07% in the data set on MDA-MB-231 [2]; 8.09% with MDA-MB-231 [3]; 36.56% in the data set with MDA-MB-231 [4]; 5.84% in the data set on MDA-MB-231 [5]; 2.94% in the data set on MDA-MB-231 [7]; 4.3% in the data set on MDA-MB-231 [8]. The Activity was 14.66% with MDA-MB-231 [10], 2.09% in the data set with MDA-MB-231 [12], “Dose-Dependent Effect” with MDA-MB-231 [13] and “Non-Toxic” in data set [16]. The viability at 2 µM in the data set with MDA-MB-231 [6] was found to be 88.2%. For the same compound, in the data set with MDA-MB-231 [9], the viability at 4 µM was 77.9%. Besides, in the data set on MDA-MB-231 [11], the viability at 6 µM came out at 69.7%. Also, the result with MDA-MB-231 [14], in the data set on MDA-MB-231 [15] and with 4T1 was Active.

Consider `COc1ccc2c(c1)c(Cc1ccc(OCCN3CCCCC3)cc1)c(-c1cc(OC)c(OC)c(OC)c1)n2Cc1ccc(OCCN2CCCCC2)cc1`, for which the pIC50 with MCF7 was 5.19; in the data set with MDA-MB-231 [1], 5.62; in the data set with PC-3 it was 5.15; in the data set on HEK293, 4.52. For the same compound, the Activity with MDA-MB-231 [2] is reported as 12.45%; with MDA-MB-231 [3] it was 15.43%; in the data set with MDA-MB-231 [4] it was 29.41%; in the data set on MDA-MB-231 [5], 8.91%; in the data set on MDA-MB-231 [7] it was 4.26%; in the data set on MDA-MB-231 [8], 2.01%. The Activity in the data set on MDA-MB-231 [10] was 26.25%; in the data set on MDA-MB-231 [12], 0.55%; in the data set with MDA-MB-231 [13], “Dose-Dependent Effect”; in data set [16], “Non-Toxic”. In addition, the viability at 2 µM in the data set with MDA-MB-231 [6] stood at 81.5%. Moreover, the viability at 4 µM with MDA-MB-231 [9] was 56%. Also, the viability at 6 µM with MDA-MB-231 [11] was 44.6%. Further, the result with MDA-MB-231 [14], with MDA-MB-231 [15] and with 4T1 was Active.

`COc1ccc2c(c1)c(Cc1ccc(OCCN(C)C)cc1)c(-c1cc(OC)c(OC)c(OC)c1)n2Cc1ccc(OCCN(C)C)cc1`: the pIC50 in the data set on MCF7 is 5.35; with MDA-MB-231 [1], 5.42; in the data set on PC-3, 5.24; with HEK293 it was 4.61. For the same compound, the Activity amounted to 0.79% in the data set with MDA-MB-231 [2]; 0.22% in the data set on MDA-MB-231 [3]; 35.63% with MDA-MB-231 [4]; 0% in the data set on MDA-MB-231 [5]; 5.32% in the data set on MDA-MB-231 [7]; 2.34% in the data set on MDA-MB-231 [8]. The Activity was 20.05% in the data set with MDA-MB-231 [10], 9.08% in the data set on MDA-MB-231 [12], “Dose-Dependent Effect” with MDA-MB-231 [13] and “Non-Toxic” in data set [16]. Further, the viability at 2 µM with MDA-MB-231 [6] worked out at 80.7%. The viability at 4 µM with MDA-MB-231 [9] was found to be 58.3%. In addition, in the data set on MDA-MB-231 [11], the viability at 6 µM was determined as 36.2%. The outcome in the data set with MDA-MB-231 [14], with MDA-MB-231 [15] and in the data set with 4T1 was Active.
